# High-throughput results from PubChem BioAssay.
# Rows were chosen to be rich in hits. Some 3.1% of all compounds tested hit in one or more screens of this group.
# Ecoli rRNA inh = inhibits bacterial ribosomal RNA function over humanized ribosomes; GFP signal change (wild-type ribosome), % (test concentration not listed); AID 720706; hit rate 1.6% among 350,000; E. coli WT GFP vs humanized-ribosome RFP mutants, fluorescence, 24 h; stronger effect = lower value; DMSO median 0, no signal -100;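 active = significant combined selectivity score with lowered wild-type GFP, culture density cut under 30%, mutant RFP and density less affected; inactive = any of these conditions unmet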
# CFTR F508del cor = correctors of CFTR F508del function in bronchial epithelial cells | activity (quench increase), % at 7.58 µM | hit rate 0.36% among 350,000 | AID 720511 | CFBE cells, YFP halide quenching; stimulated with forskolin plus potentiator P3; % fluorescence drop versus neutral controls;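 active = mean added fluorescence quench of at least 8% versus neutral control, with both replicates also reaching 8%; inconclusive = only one of the mean or replicate conditions met; inactive = mean below 8% and not both replicates reaching 8%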;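 note: cells transiently co-express mutant CFTR-F508del with the halide-sensitive YFP; corrector assay measuring rescue of mutant channel to the surface after 24 h compound exposure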
# Cneo AK release = causes C. neoformans cell lysis; AID 651654; lysis activity, % at 15 µM; hit rate 0.2% among 360,000; adenylate kinase release luminescence, 4 h; normalised: neutral wells 0, clomiphene wells 100;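 active = mean lysis activity across replicates of at least 80%, whatever share of replicates individually reach that level; inactive = mean lysis activity below 80%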
#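 read-out = cell lysis signal | test system = log-phase Cryptococcus neoformans yeast cells | input = cells at 5 × 10^6 per mL | medium = fresh YPD growth medium | signal = luminescent adenylate kinase detection reagent | timing = 4 h at 37 °C static, read 1 h later | dosing = single dose | controls = Clomiphene as positive lysis control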
# Env fusion inh = blocks HIV Env-driven cell-cell fusion | HeLa-JRFL Env/CEM21 cell fusion, luciferase | inhibition, % at 12.3 µM | hit rate 1.1% among 360,000;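 active = mean replicate inhibition score of at least 50 and every replicate individually at or above 50; inconclusive = only one of the two criteria met; inactive = mean below 50 and not all replicates reaching 50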;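 note: 0% = plate neutral controls and 100% = maraviroc near 300 nM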
# INS-1E GSIS act = GLuc luminescence reporter in INS-1E cells, primary screen for activators of glucose-dependent secretion of insulin; INS-1E GLuc reporter insulin secretion, 2-3 h; activation, % at 16.6 µM; hit rate 0.61% among 370,000;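 active = lowest replicate activation of at least 40%, so every replicate reaches that level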;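 note: 0% = median of neutral control wells and 100% = median of IBMX positive control wells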
# miR-122 sensor = inhibitors of miR-122 in Huh7 cells | hit rate 0.3% among 340,000 | activation (reporter increase), % at 12.5 µM | Huh7 miR-122 Renilla luciferase sensor, 48 h; neutral wells = 0, positive control = 100;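 active = mean replicate activation score at least 90 and every replicate individually at or above 90; inconclusive = only one of the two criteria met; inactive = neither criterion met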;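 note: higher luciferase means less miR-122 activity so hits act as miR-122 inhibitors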
# An asterisk follows results filed as active; u = inconclusive; x = not tested or not shown; ! = not active in a repeat; [ ] = another dose, or the depositor's remark.
SMILES,Ecoli rRNA inh,CFTR F508del cor,Cneo AK release,Env fusion inh,INS-1E GSIS act,miR-122 sensor
COc1ccc(-c2nc3ccc(C)cn3c2Cc2cccc(F)c2)cc1OC,-61,4,9,6,-22,3
C[C@@H]1CCCCO[C@H](CN(C)Cc2ccccc2)[C@H](C)CN([C@@H](C)CO)C(=O)c2cc(NC(=O)CCC(F)(F)F)ccc2O1,0,-2,x,-10[16.7 µM],2,1[16.7 µM]
CC1=C(C(=O)OCc2ccc3c(c2)OCO3)C(c2ccccc2)NC(=O)N1 (centres undefined),x,x,-6,107*,-21,36
C[C@@H]1CCCCO[C@H](CN(C)C(=O)Cc2ccccc2)[C@@H](C)CN([C@@H](C)CO)C(=O)c2cc(NC(=O)Nc3ccc(C(F)(F)F)cc3)ccc2O1,5,1,-2,62*[16.7 µM],6,-5[16.7 µM]
COC(=O)N/N=C(\CCC(=O)O)c1cccs1,11,-1,-4,8,3,-7
COc1ccc(Cl)cc1NC(=O)CNCc1cccs1,-32*,1,3,-1,-7,-4
CCOc1ccc(OCC)c(NC(=O)CSc2nc3ccccc3c(=O)n2C)c1,x,x,2,91*,x,-3
O=C(CN1CCN(S(=O)(=O)c2ccc(Cl)c(Cl)c2)CC1)N1CCCC1,-1,11*,0,-2,-3,-6
COc1ccc2nc(NC(=O)Nc3cccc4ccccc34)sc2c1,-23*,3,x,-19,-13,-1
C[C@@H]1CCCCO[C@H](CN(C)C(=O)Nc2ccc(F)cc2)[C@@H](C)CN([C@@H](C)CO)C(=O)c2cc(NS(=O)(=O)c3ccc(F)cc3)ccc2O1,-1,-4,-3,-75[16.7 µM],-4,19[16.7 µM]
Oc1ccc(/C=N/Nc2nc(-c3ccc(Cl)cc3)cc(C(F)(F)F)n2)cc1,-23*,x,0,24,x,-30
COc1ccc(NC(=O)/C=C/c2ccccc2[N+](=O)[O-])c(OC)c1,-23*,x,x,9,7,x
NC(=O)Cc1ccc(C(=O)c2ccc(Cl)cc2)s1,-24*,1,0,2,17,-5
N#Cc1ccccc1CSc1nc2ccc(NC(=O)c3ccccc3C(=O)O)cc2s1,-23*,-3,x,14,-1,-1
COc1ccc(NC(=O)N2CC3(C2)CN(C(=O)c2cccnc2)[C@H](CO)c2[nH]c4cc(OC)ccc4c23)cc1,-3,1,x,x,7,x
CCCN1C[C@H](C)[C@@H](OC)CN(C)C(=O)c2cc(NC(=O)NC3CCCC3)ccc2OC[C@@H]1C,5,-2,x,x,2,x
COc1ccc(S(=O)(=O)Nc2cccc3c2O[C@H](CN(C)Cc2ccc(Cl)c(Cl)c2)[C@@H](C)CN([C@H](C)CO)C3=O)cc1,-4,-5,1,-4[16.7 µM],-17,98*!
COc1cc(NC2c3ncccc3C(=O)N2Cc2ccco2)cc(OC)c1 (centres undefined),5,x,1,60*,19,-6
Cc1ccccc1NC(=S)NCCc1c[nH]c2ccccc12,-24*,x,x,6,-9,x
COc1ccc(S(=O)(=O)Nc2ccc3c(c2)C(=O)N([C@@H](C)CO)C[C@H](C)[C@@H](CN(C)Cc2ccc(Oc4ccccc4)cc2)O3)cc1,4,2,-2,63*[16.7 µM],-3,-5[16.7 µM]
COc1ccc2c3c([nH]c2c1)[C@@H](CO)N(S(=O)(=O)c1cn(C)cn1)CC31CCN(CC2CCCCC2)CC1,4,8.6*,x,x,0,x
C/C(=N/Oc1nc(C)cc(C)n1)c1ccc(F)cc1,x,x,-2,x,64*,-5
COc1cc(NC(=O)c2c(-c3ccccc3Cl)noc2C)c2ncccc2c1,-1,-3,1,25,51*,1
Fc1ccc(Cn2nnnc2C(c2ccc(Cl)cc2)N2CCSCC2)cc1 (centres undefined),x,x,1,52*,-27,14
COc1ccc(NC(=O)Nc2ccc3c(c2)C(=O)N([C@@H](C)CO)C[C@H](C)[C@H](CN(C)C(=O)C2CCCCC2)OCCCC[C@H](C)O3)cc1,-2,5,2,u,-5,-2[16.7 µM]
SMILES,Ecoli rRNA inh,CFTR F508del cor,Cneo AK release,Env fusion inh,INS-1E GSIS act,miR-122 sensor
C[C@H]1CN([C@@H](C)CO)C(=O)c2cccc(NC(=O)c3ccncc3)c2O[C@@H]1CN(C)C(=O)Nc1ccc(F)cc1,4,0,-1,x,5,11[16.7 µM]
COc1ccccc1C#Cc1ccc2c(c1)O[C@H](CN(C)C(C)=O)[C@H](C)CN([C@@H](C)CO)S2(=O)=O,-3,-2,104*,13[16.7 µM],-27,19[16.7 µM]
CSc1ccccc1OCc1cc(C(=O)N2CCCC2c2nonc2C)no1 (centres undefined),3,1,1,-73,-11,-1
Cc1ccccc1NC(=O)C1c2ccccc2Oc2ccccc21,18,2,2,-7,-3,x
Cc1nc(N2[C@H](C#N)[C@H](c3ccccc3)[C@H]2CO)sc1C,-1,2,5,x,14,x
COc1cccc(C#Cc2ccc3c(c2)[C@H]2[C@H](CCN2C(=O)Cc2ccccc2)[C@H](CO)N3)c1,-5,6,x,x,-18,x
CCOC(=O)c1sc2nc(C)nc(NCc3ccc(Cl)cc3)c2c1C,2,-4,-4,45,-45,-7
COc1ccc(CCN(Cc2cccs2)S(=O)(=O)c2ccc(-n3cnnn3)cc2)cc1OC,x,x,-3,86*,x,69
C[C@@H]1CN([C@@H](C)CO)S(=O)(=O)c2ccc(C3=CCCC3)cc2O[C@@H]1CN(C)C(=O)C1CCOCC1,1,0,-6,70*[16.7 µM],5,-28[16.7 µM]
COc1ccc(NC(=O)Nc2ccc3c(c2)[C@@H]2C[C@@H](CC(=O)N4CCN(C)CC4)O[C@H](CO)[C@@H]2O3)cc1,7,4,-9,-6[16.7 µM],15,-3[16.7 µM]
O=C(CN1C(=O)NC2(CCCCCC2)C1=O)Nc1ccccc1[N+](=O)[O-],-8,-6,x,10,11,159*
C[C@@H]1CN([C@H](C)CO)C(=O)c2cc(NC(=O)c3ccncc3)ccc2O[C@H]1CN(C)Cc1ccc(C(=O)Nc2ccccc2N)cc1,-4,-2,x,x,18,x
CCCC(=O)N1CCN(c2ccc(NC(=O)c3ccc([N+](=O)[O-])o3)cc2Cl)CC1,-39*,-11,x,-285,-2,x
C[C@H](CO)N1C[C@H](C)[C@@H](CN(C)Cc2ccc(C(F)(F)F)cc2)Oc2ccc(NC(=O)Nc3ccc(C(F)(F)F)cc3)cc2CC1=O,3,-2,6,58*[16.7 µM],3,-11[16.7 µM]
CC1=CC(C)(C)N2C(=O)C(=O)c3cc(OC(=O)c4ccco4)cc1c32,-23*,5,x,11,-17,6
CO[C@H]1CN(C)C(=O)c2cc(NC(=O)Nc3ccc(Cl)cc3)ccc2OC[C@@H](C)N(C(=O)Nc2c(C)noc2C)C[C@@H]1C,-2,3,-4,8[16.7 µM],-18,0[16.7 µM]
C[C@@H]1CN([C@H](C)CO)C(=O)c2cc(NS(=O)(=O)c3ccccc3)ccc2O[C@H]1CN(C)C(=O)Nc1cccc2ccccc12,-1,0,-6,13[16.7 µM],5,-7[16.7 µM]
CN(CC1CCCO1)S(=O)(=O)c1ccc(C(=O)Nc2nc3cc4c(cc3s2)OCO4)cc1 (centres undefined),-5,-2,5,57*,-9,x
COCCNC(=O)C1CCCN(C(=O)c2ccc3sccc3c2)CC1 (centres undefined),2,8.5*,-1,x,15,x
Cc1ccc(S(=O)(=O)N[C@@H]2CC[C@@H](CC(=O)NCCc3ccncc3)O[C@H]2CO)cc1,0,-5,67,8[16.7 µM],16,x
O=C(Nc1ccccc1)N[C@H]1CC[C@@H](CCn2cc(C3(O)CCCC3)nn2)O[C@@H]1CO,-1,-1,8,4[16.7 µM],5,x
